HCV NS3 hel inh: HCV NS3 helicase inhibition; NS3 helicase DNA unwinding, Cy5 molecular beacon fluorescence; inhibition, % at 10.9 µM; 290,000 tested, 0.56% active; AID 1800;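 active = inhibition above the mean of all tested compounds plus 3 SD, set per campaign, cut at about 35% in these data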
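Material: hepatitis C virus NS3 helicase domain fragment enzyme; measured by: Cy5 fluorescence, 0 and 60 min reads; control set: DMSO and thioflavine S; incubation: 60 min unwinding reaction at 25 °C after ATP addition; read-out basis: % inhibition from 60/0 min fluorescence ratio, DMSO 0%, thioflavine S 100%; repeats: singlicate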
UBC9 SUMO inh: SUMOylation inhibition | P63279 | HTRF SUMOylation assay, SAE1/SAE2 + UBC9, in vitro | inhibition, % at 35 µM | 290,000 tested, 0.36% active | AID 2006; in the data active = inhibition above about 50%, passing the limit was not always enough
Target sequence (P63279 whole entry, looked up): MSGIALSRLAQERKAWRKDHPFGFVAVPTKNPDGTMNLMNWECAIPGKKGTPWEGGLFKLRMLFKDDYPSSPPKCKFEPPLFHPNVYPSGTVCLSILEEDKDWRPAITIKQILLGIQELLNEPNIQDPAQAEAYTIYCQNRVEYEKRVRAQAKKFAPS
EBNA-1 inh: blocks EBNA-1 binding to DNA. EBNA-1 DNA binding, fluorescence polarization. inhibition, % at 14.8 µM. 300,000 tested, 0.34% active; in the data active = inhibition above about 28%
ZTA counter: counter-screen for EBNA-1 inhibitors: inhibitors of Epstein-Barr virus ZTA | ZTA-DNA binding, fluorescence polarization | inhibition, % at 11 µM | 320,000 tested, 0.15% active; in the data active = inhibition above about 33%
Target sequence (P03206 whole entry, looked up): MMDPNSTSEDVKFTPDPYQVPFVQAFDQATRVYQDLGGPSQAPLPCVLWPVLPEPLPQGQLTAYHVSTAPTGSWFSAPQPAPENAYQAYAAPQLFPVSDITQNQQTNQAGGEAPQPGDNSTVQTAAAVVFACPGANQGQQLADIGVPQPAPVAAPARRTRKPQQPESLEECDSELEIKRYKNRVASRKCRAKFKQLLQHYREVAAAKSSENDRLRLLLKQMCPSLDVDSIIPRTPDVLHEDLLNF
HCV core dimer: HCV core protein dimerization inhibition. inhibition, % at 5 µM. 300,000 tested, 0.33% active. TR-FRET GST/Flag-core106 dimerization, 1536-well;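 active = inhibition above the mean of all tested compounds plus 3 SD, set per screening campaign, cut at about 45% in these data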
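System – GST-tagged and Flag-tagged HCV core protein residues 1-106 · Repeats – one well for each compound · Technique – TR-FRET 671 and 617 nm emission · Doses – one concentration, 5 µM, in 0.5% DMSO · Times – 4 h, 22.5 °C incubation · Also added – Eu donor and XL665 acceptor anti-tag antibodies · Measure – percent inhibition of core106 dimerization signal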
NS3 hel confirm: HCV NS3 helicase inhibition, confirmation assay; NS3 helicase DNA unwinding, Cy5 molecular beacon fluorescence; 1,600 tested, 31% active; shares compounds with HCV NS3 hel inh; AID 1943; inhibition, % at 10.9 µM;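 active = inhibition above the mean of all tested compounds plus 3 SD, cutoff set per campaign, cut at about 36% in these data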
DNA FID counter: intercalator displacement, NS3 helicase counter-screen | shares compounds with HCV NS3 hel inh | DNA fluorescent intercalator displacement, fluorescence | inhibition, % at 7.9 µM | 1,600 tested, 4% active | AID 1945; in the data active = inhibition above about 37%;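 note: higher means more displacement of ethidium bromide from the DNA hairpin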
DNA FID DR: displaces fluorescent intercalator from DNA, HCV helicase counter-screen. AID 2172. fluorescent intercalator displacement from DNA, fluorescence. IC50, µM. 120 tested, under 10 active. shares compounds with HCV NS3 hel inh; call rule not given here
Large screens that a line does not name were inactive (follow-up assays come after a bar, where shown). A selection: hits, their analogues and other compounds. The true share with any hit is near 1.4%.

Cc1ccc(-n2c(C)cc(C(=O)NS(=O)(=O)c3ccc(C)cc3)c2C)cc1	HCV NS3 hel inh 39 | NS3 hel confirm 43 | DNA FID counter inactive
O=C1OC(Nc2nc(-c3ccc(F)cc3)cs2)c2ccccc21 (stereo not drawn)	none (no result: EBNA-1 inh, ZTA counter, HCV core dimer)
Cc1ccc2[nH]cc(/C=C/c3cc[n+](C)cc3)c2c1	none (no result: EBNA-1 inh, ZTA counter, HCV core dimer)
O=C1C(=O)N(Cc2ccco2)C(c2cccs2)/C1=C(\O)c1cccc([N+](=O)[O-])c1 (stereo not drawn)	HCV NS3 hel inh 43 | NS3 hel confirm inactive | DNA FID counter inactive
CCOc1ccc(C2C(C(=O)c3ccc(C)o3)=C(O)C(=O)N2Cc2cccnc2)cc1 (stereo not drawn)	none
Cn1ccnc1Sc1ccc(/C=N/NC(=O)c2ccccc2O)cc1[N+](=O)[O-]	HCV NS3 hel inh 47 | NS3 hel confirm inactive | DNA FID counter inactive
CCC(Cc1ccccc1)NC(=O)C1CC1 (stereo not drawn)	HCV NS3 hel inh 41 (no result: EBNA-1 inh, ZTA counter, HCV core dimer) | NS3 hel confirm inactive | DNA FID counter inactive
CN1/C(=C\C=N\O)C(C)(C)c2ccccc21	none
O=C(Cc1cccs1)Nc1nnc(CCc2ccccc2)s1	none
O=C(c1ccco1)N1CCN(C(=O)c2[nH]ncc2[N+](=O)[O-])CC1	HCV NS3 hel inh 37 | NS3 hel confirm inactive | DNA FID counter inactive
O=C(Nc1ccccc1)/C(=C/c1ccc(F)cc1)NC(=O)c1ccco1	none
C(=N\N=C\c1ccncc1)/c1ccncc1	none (no result: HCV NS3 hel inh, UBC9 SUMO inh)
CSCCC(NC(=O)c1cncc(Br)c1)C(=O)O (stereo not drawn)	HCV NS3 hel inh 40 | NS3 hel confirm inactive | DNA FID counter inactive
Cn1ccnc1Sc1ccc(/C=N/NC(=O)c2ccccc2[N+](=O)[O-])cc1[N+](=O)[O-]	none
CCc1nnc(NS(=O)(=O)c2ccc(N/C=C\C(=O)c3cccc4ccccc34)cc2)s1	HCV NS3 hel inh 55 | NS3 hel confirm inactive | DNA FID counter inactive
CN(C)c1ccc(N=C/C=C2/N(C)c3ccccc3C2(C)C)cc1	HCV NS3 hel inh 36 (no result: EBNA-1 inh, ZTA counter, HCV core dimer) | NS3 hel confirm inactive | DNA FID counter 42
CCc1ccc([C@@H]2CC=C(C(=O)O)[C@H](c3ccc(F)cc3)N2S(=O)(=O)c2ccc(C)cc2)cc1	none (no result: HCV NS3 hel inh, UBC9 SUMO inh)
CCOc1ccc(/C=N/NC(=O)CCC(=O)Nc2ccc(F)cc2)cc1	none
CCOC(=O)[C@@H]1[C@H]2COc3cc(OC)ccc3[C@H]2N2C(=O)N(c3cccc(Cl)c3)C(=O)[C@@]12C	none
Cc1nc(N[C@@H](Cc2c[nH]c3ccccc23)C(=O)O)c2oc3ccccc3c2n1	HCV NS3 hel inh 42 | NS3 hel confirm inactive | DNA FID counter inactive
O=C(N/N=C/c1ccc([N+](=O)[O-])o1)c1cc(-c2cccc(Br)c2)nc2ccccc12	HCV NS3 hel inh 41, HCV core dimer 71 | NS3 hel confirm 38 | DNA FID counter inactive
Cc1c(CC(=O)O)c(=O)oc2cc(OCc3ccc(F)cc3Cl)ccc12	HCV NS3 hel inh 48 | NS3 hel confirm 51 | DNA FID counter inactive
O=C1/C(=C\c2ccco2)SC(=S)N1C1CCS(=O)(=O)C1 (stereo not drawn)	HCV NS3 hel inh 38 | NS3 hel confirm inactive | DNA FID counter inactive
COc1ccc(/C=C\c2onc(C)c2S(=O)(=O)N2CCC(C(=O)NCc3ccco3)CC2)cc1	HCV NS3 hel inh 50 | NS3 hel confirm inactive | DNA FID counter inactive
CCOC(=O)C1(C)C=C(Nc2ccc(O)cc2)C(=O)N1c1ccc(O)cc1 (stereo not drawn)	HCV NS3 hel inh 38 | NS3 hel confirm inactive | DNA FID counter inactive
Cc1ccc(C(c2cc(Cl)c3cccnc3c2O)N2CCN(C)CC2)cc1 (stereo not drawn)	HCV NS3 hel inh 42 | NS3 hel confirm 70 | DNA FID counter 67
CC(OC(=O)c1ccc(Cl)c(S(=O)(=O)N2CCCC2)c1)C(=O)NC1CCCCC1C (stereo not drawn)	HCV NS3 hel inh 37 | NS3 hel confirm inactive | DNA FID counter inactive
Cc1nn(-c2ccccc2)c2c1C1(C(=O)N(C)c3ccccc31)C(C#N)=C(N)O2 (stereo not drawn)	HCV NS3 hel inh 42 | NS3 hel confirm inactive | DNA FID counter inactive
O=C1N=C(N2CCN(c3ccccc3)CC2)S/C1=C\c1ccco1	none
Cc1cc(/C=N/NC(=O)C(O)(c2ccccc2)c2ccccc2)c(C)n1-c1cccc(C(=O)O)c1	HCV NS3 hel inh 51 | NS3 hel confirm 72 | DNA FID counter inactive
O=C1/C(=C\c2ccco2)CCC/C1=C\c1ccco1	HCV NS3 hel inh 48, UBC9 SUMO inh 52 | NS3 hel confirm inactive | DNA FID counter inactive
Oc1c(Cl)cc(Cl)cc1/C=N/NC(=S)NC1CC2C=CC1C2 (stereo not drawn)	HCV NS3 hel inh 48, UBC9 SUMO inh 55 | NS3 hel confirm 52 | DNA FID counter inactive | DNA FID DR inactive
CCOc1ccc(/C(O)=C2/C(=O)C(=O)N(c3ccccn3)C2c2ccc(F)cc2)c(C)c1 (stereo not drawn)	none
O=C(CNc1ccc2ccccc2c1)N/N=C/c1ccc([N+](=O)[O-])o1	HCV NS3 hel inh 55 | NS3 hel confirm inactive | DNA FID counter inactive
CN(C)c1ccc(O)c2c1CC1CC3C(N(C)C)C(=O)C(C(N)=O)=C(O)[C@@]3(O)C(=O)C1=C2O (stereo partly drawn)	none (no result: HCV NS3 hel inh, UBC9 SUMO inh)
COc1ccccc1-c1ccc(/C=C2\C=CC(=O)O2)o1	HCV NS3 hel inh 37 | NS3 hel confirm inactive | DNA FID counter inactive
CN(CCOc1ccc(Cl)cc1)C(=O)C1CCN(C(=O)c2ccc(Cl)cc2)CC1	none
Cn1c(C(=O)N2CCOCC2)cc2c(=O)n3ccccc3nc21	UBC9 SUMO inh inconclusive
[N-]=[N+]=NC[C@H](Cc1ccccc1)N1CC[C@@H](NC(=O)OCc2ccccc2)CCC1=O	none
CCCOc1ccc(C2C(C(=O)c3ccc(C)o3)=C(O)C(=O)N2Cc2ccco2)cc1 (stereo not drawn)	HCV NS3 hel inh 71 | NS3 hel confirm 98 | DNA FID counter inactive
O=C(C1=C(O)C(=O)N(Cc2ccco2)C1c1cccc(Cl)c1)c1ccco1 (stereo not drawn)	HCV NS3 hel inh 48 | NS3 hel confirm inactive | DNA FID counter inactive
Cc1ccc(NC(=O)CCn2c(=O)c3cccn3c3ccccc32)cc1C	none
CCc1nnc(NC(=O)Cc2ccc(OC)c(OC)c2)s1	none
O=C(CSc1nc2ccccc2n1Cc1ccccc1Cl)N/N=C/c1ccccc1C(=O)O	HCV NS3 hel inh 40 | NS3 hel confirm 50 | DNA FID counter inactive
Cc1cc(/C=N/NC(=O)C(O)(c2ccccc2)c2ccccc2)c(C)n1-c1ccc(C(=O)O)cc1	HCV NS3 hel inh 39 | NS3 hel confirm inactive | DNA FID counter inactive
Oc1ccccc1/C=N/NC(=S)NC1CC2C=CC1C2 (stereo not drawn)	none
COc1ccc(Cl)cc1NC(=O)CN(C)CC(=O)Nc1c(C)n(C)n(-c2ccccc2)c1=O	none (no result: HCV NS3 hel inh, UBC9 SUMO inh, EBNA-1 inh, HCV core dimer)
Cc1ccccc1C(C)NC(=O)COC(=O)Cn1cc(C(F)(F)F)ccc1=O (stereo not drawn)	none (no result: HCV NS3 hel inh, UBC9 SUMO inh, EBNA-1 inh, HCV core dimer)
COc1cccc(-n2c(SCC(=O)NCC3CCCO3)nc3c([nH]c4ccccc43)c2=O)c1 (stereo not drawn)	none

Bioassay records as filed in PubChem BioAssay.
